Assay results: ChEMBL document CHEMBL5329221, “A covalent fragment-based strategy targeting a novel cysteine to inhibit activity of mutant EGFR kinase” (RSC Med Chem, 2023)
The source made the active and inactive calls. The calls are words filed in the database; no cut-off is given here.

Legend:
[1] = target: Epidermal growth factor receptor (Homo sapiens) (UniProt P00533); assay: (§1) Inhibition of wild type human EGFR assessed as decrease in substrate phosphorylation using Srctide as substrate preincubated for 15 mins followed by substrate addition in presence of 1mM of ATP and measured after 45 mins by microplate reader analysis; details: time 60.0 min
Method in brief: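 Wild-type EGFR at 800 ng/mL was preincubated 15 min with 1 µM compound in 100 mM HEPES pH 7.4, 0.003% Brij-35, 0.004% Tween-20, 1 mM DTT. Then 1 mM ATP, 1.5 µM Srctide, 10 mM MgCl2 and 10 mM MnCl2 were added for 45 min. Mobility-shift read.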

[2] = target: T1, Epidermal growth factor receptor (Homo sapiens, UniProt P00533, C797S/L858R/T790M); assay: Inhibition of N-terminal His6-tagged human EGFR L858R/T790M/C797S mutant expressed in Sf9 cells assessed as decrease in substrate phosphorylation using Ulight-JAK1 peptide as substrate incubated for 1.5 hrs in presence of ATP by TR-FRET based LANCE Ultra kinase assay
Method in brief: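 LANCE Ultra TR-FRET assay with 0.25 nM EGFR_TM, 1 µM ATP, 50 nM ULight-JAK1 peptide, 50 mM HEPES pH 7.5, 10 mM MgCl2, 5 mM MnCl2, 1 mM DTT, 0.015% Brij35, 5% DMSO, 1.5 h at 23°C. EDTA stop, Eu-anti-pTyr PT66, 1 h. Signal is the 665/620 nm ratio, normalised to no-protein controls. IC50 from a four-parameter fit, otherwise % inhibition at the top concentration.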

[3] = system: Epidermal growth factor receptor (Homo sapiens), P00533 [L858R]; assay: Binding affinity to N-terminal His6-tagged human EGFR L858R mutant expressed in Sf9 cells at pH 7.4 assessed as covalent adduct at +277 Da formation at 0.3 to 1 uM incubated for 1 hrs by LC-MS analysis; details: dose 0.3-1 µM
Method in brief: (§2)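 EGFR (694-1022) L858R or L858R/C775S as N-terminal His-GST fusions from Sf9 cells, purified by Ni affinity then SEC. Each protein at 0.5 mg/ml was incubated with compound (0.3, 1 or 3 µM) in 20 mM Tris-HCl pH 7.5, 150 mM NaCl, 1 mM TCEP, 5% glycerol, 1 h at room temperature. SDS was added to 1% final, samples boiled 95°C 10 min, then UHPLC-MS.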

[4] = system: Epidermal growth factor receptor (Homo sapiens), P00533 [L858R,C775S]; assay: Binding affinity to N-terminal His6-tagged human EGFR L858R/C775S mutant expressed in Sf9 cells at pH 7.4 assessed as covalent adduct at +277 Da formation at 0.3 to 1 uM incubated for 1 hrs by LC-MS analysis; details: dose 0.3-1 µM; method in brief: as §2
[5] = target: T1, Epidermal growth factor receptor; assay: as §1, with “N-terminal His6-tagged” for “wild type”, “EGFR L858R/T790M/C797S mutant expressed in Sf9 cells” for “EGFR”, “20” for “15”, “5uM” for “1mM”
[6] = target: T1, Epidermal growth factor receptor; assay: as §1, with “N-terminal His6-tagged” for “wild type”, “EGFR L858R/T790M/C797S mutant expressed in Sf9 cells” for “EGFR”, “60” for “15”, “5uM” for “1mM”
[7] = target: T1, Epidermal growth factor receptor; assay: Inhibition of N-terminal His6-tagged human EGFR L858R/T790M/C797S mutant expressed in Sf9 cells assessed as decrease in substrate phosphorylation incubated for 45 mins using Srctide as substrate in presence of 1mM of ATP by microplate reader analysis
Method in brief: (§3)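 Compound in DMSO was preincubated 0, 20 or 60 min with 250 pg/µL EGFR_TM (residues 694-1022) in 20 mM HEPES pH 7.4, 5 mM MgCl2, 1 mM MnCl2, 0.003% Brij-35, 0.004% Tween-20, 2 mM DTT. […] EDTA stop; phosphorylation read by mobility-shift chip, ex 488/em 530 nm.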

[8] = target: T1, Epidermal growth factor receptor; assay: (§4) Inhibition of N-terminal His6-tagged human EGFR L858R/T790M/C797S mutant expressed in Sf9 cells assessed as decrease in substrate phosphorylation using Srctide as substrate preincubated for 20 mins followed by substrate addition in presence of 1mM of ATP and measured after 45 mins by microplate reader analysis; method in brief: as §3
[9] = target: T1, Epidermal growth factor receptor; assay: as §4, with “60” for “20”; method in brief: as §3
[10] = system: Epidermal growth factor receptor (Homo sapiens), P00533 [UNDEFINED MUTATION]; assay: Inhibition of human EGFR d746-750/T790M/C797S mutant assessed as decrease in substrate phosphorylation using Srctide as substrate preincubated for 15 mins followed by substrate addition in presence of 1mM of ATP and measured after 45 mins by microplate reader analysis; details: time 60.0 min
Method in brief: (§5)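 Compound at 1 µM final, 15 min preincubation with mutant EGFR in mutant-EGFR buffer (5 mM MgCl2, 1 mM MnCl2) at 200 ng/mL for T790M/C797S/L858R, 180 ng/mL for d746-750/T790M, and 350 ng/mL for d746-750/T790M/C797S. Then 1 mM ATP plus 1.5 µM Srctide for 45 min. Mobility-shift read.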

[11] = system: Epidermal growth factor receptor (Homo sapiens), P00533 [L858R,T790M,C797S]; assay: Inhibition of human EGFR T790M/C797S/L858R mutant assessed as decrease in substrate phosphorylation using Srctide as substrate preincubated for 15 mins followed by substrate addition in presence of 1mM of ATP and measured after 45 mins by microplate reader analysis; details: time 60.0 min; method in brief: as §5
[12] = system: Epidermal growth factor receptor (Homo sapiens), P00533 [UNDEFINED MUTATION]; assay: Inhibition of human EGFR d746-750/T790M mutant assessed as decrease in substrate phosphorylation using Srctide as substrate preincubated for 15 mins followed by substrate addition in presence of 1mM of ATP and measured after 45 mins by microplate reader analysis; details: time 60.0 min; method in brief: as §5
[13] = system: Epidermal growth factor receptor (Homo sapiens), P00533 [L858R,T790M]; assay: Inhibition of human EGFR T790M/L858R mutant assessed as decrease in substrate phosphorylation using Srctide as substrate preincubated for 15 mins followed by substrate addition in presence of 1mM of ATP and measured after 45 mins by microplate reader analysis; details: time 60.0 min
Method in brief: (§6)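 Panel format: compound at 1 µM final was preincubated 15 min with kinase in 20 mM HEPES pH 7.4, 5 mM MgCl2, 1 mM MnCl2, 0.003% Brij-35, 0.004% Tween-20, 2 mM DTT. ATP (1 mM) and Srctide (1.5 µM) were then added for 45 min. EDTA stop; mobility-shift read, ex 488/em 530 nm.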

[14] = system: Epidermal growth factor receptor (Homo sapiens), P00533 [UNDEFINED MUTATION]; assay: Inhibition of human EGFR d746-750 mutant assessed as decrease in substrate phosphorylation using Srctide as substrate preincubated for 15 mins followed by substrate addition in presence of 1mM of ATP and measured after 45 mins by microplate reader analysis; details: time 60.0 min; method in brief: as §6
[15] = system: Epidermal growth factor receptor (Homo sapiens), P00533 [L858R]; assay: Inhibition of human EGFR L858R mutant assessed as decrease in substrate phosphorylation using Srctide as substrate preincubated for 15 mins followed by substrate addition in presence of 1mM of ATP and measured after 45 mins by microplate reader analysis; details: time 60.0 min; method in brief: as §6

In the case of `C=CC(=O)Nc1cc(-c2cn(C)c3ccccc23)ncn1`, the inhibition [1] is reported as over 80%, the IC50 [2] is reported as 900 nM and the Activity [3] is reported as “inactive”. The Activity [4] was “Active”, the IC50 [5] was 239 nM and the IC50 [6] was 167 nM. The IC50 [7] was 1300 nM, the IC50 [8] was 251 nM and the IC50 [9] was 150 nM. The inhibition [10] was over 80%, the inhibition [11] was over 80% and the inhibition [12] was over 80%. It also gave an inhibition [13] of over 80%, an inhibition [14] of over 80% and an inhibition [15] of over 80%.
